Experimental data: ChEMBL document CHEMBL1141282, “Isariotins A-D, alkaloids from the insect pathogenic fungus Isaria tenuipes BCC 7831” (J Nat Prod, 2007)
≈ marks a conversion by molar mass, not a printed value. Calls of active or inactive are those of the source. No cut-off for these calls is given here.

How the values were obtained:
Candida albicans = test: Antifungal activity against Candida albicans up to 50 ug/mL; assay type: functional, organism-based
NCI-H187 = test: Cytotoxicity against human NCI-H-187 cells up to 20 ug/mL; assay type: functional, cell-based
Vero = test: Cytotoxicity against African green monkey Vero cells up to 50 ug/mL; assay type: cell-based; conditions: chlorocebus sabaeus
KB = test: Cytotoxicity against human KB cells up to 20 ug/mL; assay type: functional, cell-based
[1] = system: Mycobacterium tuberculosis; test: Antitubercular activity against Mycobacterium tuberculosis H37Ra; assay type: functional
Procedure, shortened: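 Whole-cell test against the H37Ra strain, with the minimum inhibitory concentration (MIC) read out in µg/mL.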

Plasmodium falciparum = test: Antiplasmodial activity against Plasmodium falciparum K1 to 20 ug/mL; assay type: functional, organism-based
BC = test: Cytotoxicity against human BC cells up to 20 ug/mL; assay type: functional, cell-based
Pyricularia grisea = test: Antifungal activity against Magnaporthe grisea up to 50 ug/mL; assay type: functional, organism-based

Row | SMILES | Activity (Candida albicans) | Activity (NCI-H187) | Activity (Vero) | Activity (KB) | MIC [1] | Activity (Plasmodium falciparum) | Activity (BC) | Activity (Pyricularia grisea)
1 | O=C(/C=C/CCCCCCCCCO)N[C@H]1C[C@@]2(O)C(=O)[C@H]([C@H](O)[C@@H]3O[C@@H]32)[C@H]1O [ISARIOTIN A] | inactive | inactive | Not Active | inactive | 486 µM (≈ 200 µg/mL) | inactive | inactive | inactive
2 | CCCCCC(=O)CCC/C=C/C(=O)N[C@H]1C[C@@]2(O)C(=O)[C@H]([C@H](O)[C@@H]3O[C@@H]32)[C@H]1O [ISARIOTIN C] | inactive | inactive | Not Active | inactive | 488 µM (≈ 200 µg/mL) | inactive | inactive | inactive
3 | O=C(O)CCCCCCCC/C=C/C(=O)N[C@H]1C[C@@]2(O)C(=O)[C@H]([C@H](O)[C@@H]3O[C@@H]32)[C@H]1O [ISARIOTIN B] | inactive | inactive | Not Active | inactive | – | inactive | inactive | inactive
4 | CCCCCCC/C=C/C(=O)N[C@H]1C[C@@]2(O)C(=O)[C@H]([C@H](O)[C@@H]3O[C@@H]32)[C@H]1O [ISARIOTIN D] | inactive | inactive | Not Active | inactive | 544 µM (≈ 200 µg/mL) | inactive | inactive | inactive
